Source: ChEMBL document CHEMBL2384906, “Biological activity, design, synthesis and structure activity relationship of some novel derivatives of curcumin containing sulfonamides” (Eur J Med Chem, 2013)
Converted amounts (≈) assume the structure as drawn. The source made the active and inactive calls. The rule behind the calls is not given here.

How the values were obtained:
Mus musculus = test: Antiinflammatory activity in mouse assessed as inhibition of carrageenan-induced increase in paw volume at 200 mg/kg administered 1 hr prior to carrageenan challenge measured after 3 hrs relative to control; type: functional
Procedure, shortened: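 Mice were fasted 2 h and placed in groups of five. Controls received saline i.p. Phenylbutazone was given at 100 mg/kg i.p., curcumin at 200 mg/kg i.p., and derivatives at 200 mg/kg. After 1 h, 0.1 mL of 1% carrageenan in saline was injected subplantar into the right hind paw. Paw volume was followed by plethysmometer for 3 h, and % inhibition was calculated as (Vc − Vt)/Vc × 100.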

HCT-116 = test: Cytotoxicity against human HCT116 cells after 24 hrs by MTT assay; type: functional, cell-based
Procedure, shortened: (§1)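 The MTT assay seeded 5 × 10⁴ cells per well and grew them 24 h in RPMI 1640 with compound at 2.5–200 µM. Medium without cells was the blank and adriamycin the positive control. MTT was added for 4 h at 37 °C, formazan was solubilised, and absorbance was read at 570 nm. IC50 is the concentration that cuts viability 50% against untreated cells.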

QG-56 = test: Cytotoxicity against human QG56 cells after 24 hrs by MTT assay; type: functional, cell-based; procedure, shortened: as §1
HeLa = test: Cytotoxicity against human HeLa cells after 24 hrs by MTT assay; type: functional, cell-based; procedure, shortened: as §1
HepG2 = test: Cytotoxicity against human HepG2 cells after 24 hrs by MTT assay; type: functional, cell-based; procedure, shortened: as §1
Trichoderma viride [1] = test: Antifungal activity against Trichoderma viride MTCC 1107 after 48 hrs; type: functional; conditions: MTCC 1107, 48 h
Trichoderma viride [2] = test: Antifungal activity against Trichoderma viride MTCC 1107 assessed as zone of inhibition at 20 uM after 48 hrs by disc diffusion method; type: functional
Procedure, shortened: (§2)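 Spores from 4-day potato dextrose agar cultures, suspended in sterile water at 1.5 × 10⁵ CFU/mL. 0.2 mL was spread on potato dextrose agar. 5 mm filter-paper discs soaked with test compound were laid on the lawn. Incubation was 48 h at 28 °C, then the inhibition zone was measured in mm. Fluconazole was the positive control and acetone the negative control.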

Trichoderma viride [3] = test: Antifungal activity against Trichoderma viride MTCC 1107 assessed as zone of inhibition at 40 uM after 48 hrs by disc diffusion method; type: functional; conditions: MTCC 1107, 48 h, read-out: IZ; procedure, shortened: as §2
Trichoderma viride [4] = test: Antifungal activity against Trichoderma viride MTCC 1107 assessed as zone of inhibition at 80 uM after 48 hrs by disc diffusion method; type: functional; conditions: MTCC 1107, 48 h, read-out: IZ; procedure, shortened: as §2
Curvularia lunata [5] = test: Antifungal activity against Curvularia lunata MTCC 581 after 48 hrs; type: functional; conditions: MTCC 581, 48 h
Curvularia lunata [6] = test: Antifungal activity against Curvularia lunata MTCC 581 assessed as zone of inhibition at 20 uM after 48 hrs by disc diffusion method; type: functional; procedure, shortened: as §2
Curvularia lunata [7] = test: Antifungal activity against Curvularia lunata MTCC 581 assessed as zone of inhibition at 40 uM after 48 hrs by disc diffusion method; type: functional; procedure, shortened: as §2
Aspergillus flavus [8] = test: Antifungal activity against Aspergillus flavus MTCC 1021 after 48 hrs; type: functional
Curvularia lunata [9] = test: Antifungal activity against Curvularia lunata MTCC 581 assessed as zone of inhibition at 80 uM after 48 hrs by disc diffusion method; type: functional; conditions: MTCC 581, 48 h, read-out: IZ; procedure, shortened: as §2
Aspergillus flavus [10] = test: Antifungal activity against Aspergillus flavus MTCC 1021 assessed as zone of inhibition at 80 uM after 48 hrs by disc diffusion method; type: functional; procedure, shortened: as §2
Aspergillus niger [11] = test: Antifungal activity against Aspergillus niger MTCC 1108 after 48 hrs; type: functional; conditions: MTCC 1108, 48 h
Aspergillus niger [12] = test: Antifungal activity against Aspergillus niger MTCC 1108 assessed as zone of inhibition at 20 uM after 48 hrs by disc diffusion method; type: functional; procedure, shortened: as §2
Aspergillus niger [13] = test: Antifungal activity against Aspergillus niger MTCC 1108 assessed as zone of inhibition at 40 uM after 48 hrs by disc diffusion method; type: functional; procedure, shortened: as §2
Aspergillus niger [14] = test: Antifungal activity against Aspergillus niger MTCC 1108 assessed as zone of inhibition at 80 uM after 48 hrs by disc diffusion method; type: functional; conditions: MTCC 1108, 48 h, read-out: IZ; procedure, shortened: as §2
Escherichia coli [15] = test: Antimicrobial activity against Escherichia coli ATCC 35218 after 24 hrs by broth micro serial dilution method; type: functional; conditions: ATCC 35218, 24 h
Procedure, shortened: (§3)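 This was broth microdilution in autoclaved Mueller-Hinton broth. 150 µL of compound per well was serially diluted […], and 50 µL of test organism was added. Plates were incubated 24 h at 37 °C and optical density was read.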

Escherichia coli [16] = test: Antimicrobial activity against Escherichia coli ATCC 35218 assessed as diameter of inhibition zone at 20 uM after 24 hrs by Kirby -Baur disc diffusion method; type: functional
Procedure, shortened: (§4)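 Kirby-Bauer disc diffusion was used. Acetone stocks (160 µM) were serially doubled down to 80, 40 and 20 µM. 4 µL of each went onto 5 mm sterile paper discs, which were dried 30 min at 50 °C. Inoculum was 1.5 × 10⁸ CFU/mL diluted to 3 × 10² CFU/mL, and 50 µL was spread on Mueller-Hinton agar. After 24 h at 37 °C the inhibition-zone diameter was measured. Ciprofloxacin served as positive control.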

Escherichia coli [17] = test: Antimicrobial activity against Escherichia coli ATCC 35218 assessed as diameter of inhibition zone at 40 uM after 24 hrs by Kirby -Baur disc diffusion method; type: functional; conditions: ATCC 35218, 24 h, read-out: DIZ; procedure, shortened: as §4
Escherichia coli [18] = test: Antimicrobial activity against Escherichia coli ATCC 35218 assessed as diameter of inhibition zone at 80 uM after 24 hrs by Kirby -Baur disc diffusion method; type: functional; conditions: ATCC 35218, 24 h, read-out: DIZ; procedure, shortened: as §4
Pseudomonas aeruginosa [19] = test: Antimicrobial activity against Pseudomonas aeruginosa ATCC 15499 after 24 hrs by broth micro serial dilution method; type: functional; conditions: ATCC 15499, 24 h; procedure, shortened: as §3
Pseudomonas aeruginosa [20] = test: Antimicrobial activity against Pseudomonas aeruginosa ATCC 15499 assessed as diameter of inhibition zone at 20 uM after 24 hrs by Kirby -Baur disc diffusion method; type: functional; procedure, shortened: as §4
Pseudomonas aeruginosa [21] = test: Antimicrobial activity against Pseudomonas aeruginosa ATCC 15499 assessed as diameter of inhibition zone at 40 uM after 24 hrs by Kirby -Baur disc diffusion method; type: functional; procedure, shortened: as §4
Pseudomonas aeruginosa [22] = test: Antimicrobial activity against Pseudomonas aeruginosa ATCC 15499 assessed as diameter of inhibition zone at 80 uM after 24 hrs by Kirby -Baur disc diffusion method; type: functional; conditions: ATCC 15499, 24 h, read-out: DIZ; procedure, shortened: as §4
Salmonella typhi [23] = test: Antimicrobial activity against Salmonella typhi ATCC 23564 after 24 hrs by broth micro serial dilution method; type: functional, Salmonella enterica subsp. enterica serovar Typhi; conditions: Salmonella enterica, ATCC 23564, 24 h
Salmonella typhi [24] = test: Antimicrobial activity against Salmonella typhi ATCC 23564 assessed as diameter of inhibition zone at 20 uM after 24 hrs by Kirby -Baur disc diffusion method; type: functional, Salmonella enterica subsp. enterica serovar Typhi; conditions: Salmonella enterica, ATCC 23564, 24 h; read-out: DIZ
Salmonella typhi [25] = test: Antimicrobial activity against Salmonella typhi ATCC 23564 assessed as diameter of inhibition zone at 40 uM after 24 hrs by Kirby -Baur disc diffusion method; type: functional, Salmonella enterica subsp. enterica serovar Typhi; conditions: Salmonella enterica, ATCC 23564, 24 h; read-out: DIZ
Salmonella typhi [26] = test: Antimicrobial activity against Salmonella typhi ATCC 23564 assessed as diameter of inhibition zone at 80 uM after 24 hrs by Kirby -Baur disc diffusion method; type: functional, Salmonella enterica subsp. enterica serovar Typhi; conditions: Salmonella enterica, ATCC 23564, 24 h; read-out: DIZ
Bacillus cereus [27] = test: Antimicrobial activity against Bacillus cereus MTCC 7350 after 24 hrs by broth micro serial dilution method; type: functional; conditions: MTCC 7350, 24 h; procedure, shortened: as §3
Bacillus cereus [28] = test: Antimicrobial activity against Bacillus cereus MTCC 7350 assessed as diameter of inhibition zone at 40 uM after 24 hrs by Kirby -Baur disc diffusion method; type: functional; procedure, shortened: as §4
Bacillus cereus [29] = test: Antimicrobial activity against Bacillus cereus MTCC 7350 assessed as diameter of inhibition zone at 80 uM after 24 hrs by Kirby -Baur disc diffusion method; type: functional; conditions: MTCC 7350, 24 h, read-out: DIZ; procedure, shortened: as §4
Staphylococcus aureus [30] = test: Antimicrobial activity against Staphylococcus aureus ATCC 11632 after 24 hrs by broth micro serial dilution method; type: functional; conditions: ATCC 11632, 24 h; procedure, shortened: as §3
Staphylococcus aureus [31] = test: Antimicrobial activity against Staphylococcus aureus ATCC 11632 assessed as diameter of inhibition zone at 20 uM after 24 hrs by Kirby -Baur disc diffusion method; type: functional; procedure, shortened: as §4
Staphylococcus aureus [32] = test: Antimicrobial activity against Staphylococcus aureus ATCC 11632 assessed as diameter of inhibition zone at 40 uM after 24 hrs by Kirby -Baur disc diffusion method; type: functional; procedure, shortened: as §4
Staphylococcus aureus [33] = test: Antimicrobial activity against Staphylococcus aureus ATCC 11632 assessed as diameter of inhibition zone at 80 uM after 24 hrs by Kirby -Baur disc diffusion method; type: functional; conditions: ATCC 11632, 24 h, read-out: DIZ; procedure, shortened: as §4
Bacillus cereus [34] = test: Antimicrobial activity against Bacillus cereus MTCC 7350 assessed as diameter of inhibition zone at 20 uM after 24 hrs by Kirby -Baur disc diffusion method; type: functional; procedure, shortened: as §4
[35] = ATCC 15499, 24 h, read-out: DIZ
[36] = ATCC 11632, 24 h, read-out: DIZ

Compound	inhibition in vivo at 200 mg/kg (Mus musculus) [%]	IC50 (HCT-116) [µM]	IC50 (QG-56) [µM]	IC50 (HeLa) [µM]	IC50 (HepG2) [µM]	MIC (Trichoderma viride [1]) [µM]	inhibition zone (IZ) (Trichoderma viride [2])	zone of inhibition at 40 µM (Trichoderma viride [3]) [mm]	zone of inhibition at 80 µM (Trichoderma viride [4]) [mm]	MIC (Curvularia lunata [5]) [µM]	inhibition zone (IZ) (Curvularia lunata [6])	MIC (Aspergillus flavus [8])	zone of inhibition at 80 µM (Curvularia lunata [9]) [mm]	inhibition zone (IZ) (Aspergillus flavus [10])	MIC (Aspergillus niger [11]) [µM]	inhibition zone (IZ) (Aspergillus niger [12])	zone of inhibition at 80 µM (Aspergillus niger [14]) [mm]	MIC (Escherichia coli [15]) [µM]	zone of inhibition at 40 µM (Escherichia coli [17]) [mm]	zone of inhibition at 80 µM (Escherichia coli [18]) [mm]	other results
COc1cc(/C=C/C(CC(/C=C/c2ccc(O)c(OC)c2)=N/c2ccc(S(N)(=O)=O)cc2)=N\c2ccc(S(N)(=O)=O)cc2)ccc1O	12.9	100	> 100	100	> 100	40 (≈ 27.1 µg/mL)	inactive	10	11	> 80	inactive	inactive	9	inactive	> 80	inactive	9	40 (≈ 27.1 µg/mL)	10	12	inhibition zone (IZ) (Curvularia lunata [7]): inactive; inhibition zone (IZ) (Aspergillus niger [13]): inactive; diameter of the inhibition zone (DIZ) (Escherichia coli [16]): inactive; MIC (Pseudomonas aeruginosa [19]): 40 µM (≈ 27.1 µg/mL); zone of inhibition at 20 µM (Pseudomonas aeruginosa [20]; [35]): 9 mm; zone of inhibition at 40 µM (Pseudomonas aeruginosa [21]; [35]): 11 mm; zone of inhibition at 80 µM (Pseudomonas aeruginosa [22]): 18 mm; MIC (Salmonella typhi [23]): 40 µM (≈ 27.1 µg/mL); zone of inhibition at 20 µM (Salmonella typhi [24]): 9 mm; zone of inhibition at 40 µM (Salmonella typhi [25]): 11 mm; zone of inhibition at 80 µM (Salmonella typhi [26]): 16 mm; MIC (Bacillus cereus [27]): 40 µM (≈ 27.1 µg/mL); diameter of the inhibition zone (DIZ) (Bacillus cereus [28]): inactive; zone of inhibition at 80 µM (Bacillus cereus [29]): 11 mm; MIC (Staphylococcus aureus [30]): > 80 µM; diameter of the inhibition zone (DIZ) (Staphylococcus aureus [31]): inactive; diameter of the inhibition zone (DIZ) (Staphylococcus aureus [32]): inactive; zone of inhibition at 80 µM (Staphylococcus aureus [33]): 10 mm
COc1cc(/C=C/C(O)=C/C(/C=C/c2ccc(O)c(OC)c2)=N/c2ccc(S(N)(=O)=O)cc2)ccc1O	29	50	100	100	50	80 (≈ 41.8 µg/mL)	inactive	10	11	80 (≈ 41.8 µg/mL)	inactive	inactive	12	inactive	40 (≈ 20.9 µg/mL)	inactive	11	40 (≈ 20.9 µg/mL)	13	15	zone of inhibition at 40 µM (Curvularia lunata [7]; MTCC 581, 48 h, read-out: IZ): 9 mm; zone of inhibition at 40 µM (Aspergillus niger [13]; MTCC 1108, 48 h, read-out: IZ): 9 mm; zone of inhibition at 20 µM (Escherichia coli [16]; ATCC 35218, 24 h, read-out: DIZ): 12 mm; MIC (Pseudomonas aeruginosa [19]): > 80 µM; diameter of the inhibition zone (DIZ) (Pseudomonas aeruginosa [20]): inactive; diameter of the inhibition zone (DIZ) (Pseudomonas aeruginosa [21]): inactive; zone of inhibition at 80 µM (Pseudomonas aeruginosa [22]): 11 mm; MIC (Salmonella typhi [23]): 40 µM (≈ 20.9 µg/mL); zone of inhibition at 20 µM (Salmonella typhi [24]): 9 mm; zone of inhibition at 40 µM (Salmonella typhi [25]): 11 mm; zone of inhibition at 80 µM (Salmonella typhi [26]): 13 mm; MIC (Bacillus cereus [27]): > 80 µM; diameter of the inhibition zone (DIZ) (Bacillus cereus [34]): inactive; diameter of the inhibition zone (DIZ) (Bacillus cereus [28]): inactive; zone of inhibition at 80 µM (Bacillus cereus [29]): 9 mm; MIC (Staphylococcus aureus [30]): 40 µM (≈ 20.9 µg/mL); zone of inhibition at 20 µM (Staphylococcus aureus [31]; [36]): 10 mm; zone of inhibition at 40 µM (Staphylococcus aureus [32]; [36]): 13 mm; zone of inhibition at 80 µM (Staphylococcus aureus [33]): 14 mm
